Experimental data taken from ChEMBL document CHEMBL1135550, “Highly potent geminal bisphosphonates. From pamidronate disodium (Aredia) to zoledronic acid (Zometa)” (J Med Chem, 2002).

Key:
Rattus norvegicus = assay: Effective dose after subcutaneous administration to TPTX rats for 50% reduction of hypercalcemia; format: functional; conditions: sc
How it was run: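 Young male rats (130-150 g) were thyroparathyroidectomized and allowed 4 days to recover, then fasting serum was sampled. Animals with serum Ca above 1.88 mM were discarded, and the rest were randomized into groups of 5. On days 5-8, 1,25(OH)2D3 (125 pmol/kg sc) was given with graded sc doses of bisphosphonate, and total serum calcium was measured. ED50 is the sc dose halving the hypercalcemia.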

[1] = Therapeutic ratio comparing nephrotoxic potential versus bone antiresorptive potency (reciprocal of ED50 (TPTX assay) / the total urinary malate dehydrogenase excretion); format: ADME, tissue-based, Urine
How it was run: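 Rats received repeated sc injections, with saline-injected controls. Malate dehydrogenase was totalled in units over eight 24-h urine collections from the start of dosing. The ratio is the reciprocal of the TPTX hypercalcemia ED50 (mg/kg) divided by total urinary MDH units.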

Mus musculus [2] = organism: Mus musculus; assay: Inhibition of bone resorption in the calvaria assay of mouse; format: functional
[3] = Ratio of calvaria mineralization to calvaria bone resorption; format: functional
Mus musculus [4] = organism: Mus musculus; assay: Inhibition of bone mineralization in the calvaria assay of mouse; format: functional
[5] = Therapeutic ratio comparing nephrotoxic potential versus bone antiresorptive potency ( reciprocal of ED50 (TPTX assay) / the total urinary malate dehydrogenase excretion); format: ADME; conditions: urine; read-out: Therapeutic ratio
How it was run: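 Ratio = (1/TPTX ED50 in mg/kg) ÷ total urinary malate dehydrogenase units, pooled from eight 24-h urine collections after starting repeated sc dosing. ED50 model: young male rats (130-150 g), thyroparathyroidectomized, 4-day recovery; rats with fasting serum Ca above 1.88 mM excluded; groups of 5. Days 5-8: 1,25(OH)2D3 125 pmol/kg sc plus graded sc bisphosphonate. ED50 = dose halving the hypercalcemia (total serum calcium).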

For O=P(O)(O)C(O)(CCN1CCCCCC1)P(=O)(O)O, the ED50 (Rattus norvegicus) was 0.025 mg/kg.

O=P(O)(O)C(NC1CCCCCC1)P(=O)(O)O [INCADRONIC ACID] showed an ED50 (Rattus norvegicus) of 0.007 mg/kg.

With O=P(O)(O)C(O)(Cn1cncn1)P(=O)(O)O the ED50 (Rattus norvegicus) was 0.6 mg/kg.

For Cc1[nH]cnc1CC(O)(P(=O)(O)O)P(=O)(O)O, the ED50 (Rattus norvegicus) was 0.0015 mg/kg.

Work on O=P(O)(O)C(O)(CCN1CCC(c2ccccc2)CC1)P(=O)(O)O yielded an ED50 (Rattus norvegicus) of about 0.011 mg/kg.

For Cn1ccnc1CC(O)(P(=O)(O)O)P(=O)(O)O, the ED50 (Rattus norvegicus) was 0.0006 mg/kg.

O=P(O)(O)C(N1CCCCCC1)P(=O)(O)O [N-(HEXAMETHYLENEIMINO)METHYLENEBISPHOSPHONIC ACID] showed an ED50 (Rattus norvegicus) of 0.04 mg/kg.

Work on O=P(O)(O)C(O)(CCCCCN1CCC(c2ccccc2)CC1)P(=O)(O)O yielded an ED50 (Rattus norvegicus) of over 0.3 mg/kg.

Compound O=P(O)(O)C(O)(CCN1CCCCC1)P(=O)(O)O has an ED50 (Rattus norvegicus) of 0.0056 mg/kg.

In the case of CCCN(C)CCC(O)(P(=O)(O)O)P(=O)(O)O, the ED50 (Rattus norvegicus) is reported as 0.003 mg/kg.

Compound O=P(O)(O)C(O)(CCNCCCOc1ccccc1)P(=O)(O)O has an ED50 (Rattus norvegicus) of 0.0012 mg/kg.

Cc1cnc(NC(P(=O)(O)O)P(=O)(O)O)s1 showed a Therapeutic ratio [1] of 4.5, an IC50 (Mus musculus [2]) of 40 nM and an ED50 (Rattus norvegicus) of 0.0015 mg/kg. For the same compound, the Ratio [3] was 375 and the IC50 (Mus musculus [4]) was 15 µM.

CN(CCCSc1ccc(Cl)cc1)CCC(O)(P(=O)(O)O)P(=O)(O)O gave an ED50 (Rattus norvegicus) of 0.0078 mg/kg.

For COc1ccc(OCCCN(C)CCC(O)(P(=O)(O)O)P(=O)(O)O)cc1, the ED50 (Rattus norvegicus) was 0.0012 mg/kg.

With O=P(O)(O)C(O)(CCNCCc1ccccc1)P(=O)(O)O the ED50 (Rattus norvegicus) was 0.3 mg/kg.

For CN(CCCCOc1ccccc1)CCC(O)(P(=O)(O)O)P(=O)(O)O, the ED50 (Rattus norvegicus) was 0.004 mg/kg.

Work on O=P(O)(O)C(O)(C1CNC1)P(=O)(O)O yielded an ED50 (Rattus norvegicus) of over 3 mg/kg.

O=P(O)(O)C(N1CCCCC1)P(=O)(O)O gave an ED50 (Rattus norvegicus) of 0.8 mg/kg.

O=P(O)(O)C(O)(CCN1CCC(c2ccc(Cl)cc2)C1)P(=O)(O)O (stereo not drawn) showed an ED50 (Rattus norvegicus) of 0.0035 mg/kg.

For Cc1ncn(CC(O)(P(=O)(O)O)P(=O)(O)O)c1C, the ED50 (Rattus norvegicus) was 0.0015 mg/kg.

With NCC(O)(P(=O)(O)O)P(=O)(O)O the ED50 (Rattus norvegicus) was 0.15 mg/kg.

With O=P(O)(O)C(O)(C1CCCCN1)P(=O)(O)O (stereo not drawn) the ED50 (Rattus norvegicus) was 0.05 mg/kg.

Work on CN(CCCOc1ccccc1)CCCC(O)(P(=O)(O)O)P(=O)(O)O yielded an ED50 (Rattus norvegicus) of 0.1 mg/kg.

Work on NCCCC(O)(P(=O)(O)O)P(=O)(O)O [ALENDRONIC ACID] yielded an IC50 (Mus musculus [2]) of 50 nM, an ED50 (Rattus norvegicus) of 0.008 mg/kg and a Ratio [3] of 400. The IC50 (Mus musculus [4]) was 20 µM and the selectivity ratio [5] was 6.6.

O=P(O)(O)C(Cc1nccs1)P(=O)(O)O showed an ED50 (Rattus norvegicus) of 0.2 mg/kg.

O=P(O)(O)C(N1CCCC1)P(=O)(O)O gave an ED50 (Rattus norvegicus) of over 2 mg/kg.

Compound NCCCCC(O)(P(=O)(O)O)P(=O)(O)O has an ED50 (Rattus norvegicus) of 0.02 mg/kg.

Compound O=P(O)(O)C(Nc1ncc(-c2ccccc2)s1)P(=O)(O)O has an ED50 (Rattus norvegicus) of over 1 mg/kg.

For Cc1cccc(OCCCN(C)CCC(O)(P(=O)(O)O)P(=O)(O)O)c1, the ED50 (Rattus norvegicus) was 0.0017 mg/kg.

Work on O=P(O)(O)C(Nc1nc2ccccc2[nH]1)P(=O)(O)O yielded an ED50 (Rattus norvegicus) of over 10 mg/kg.

CN(CCCc1ccccc1)CCC(O)(P(=O)(O)O)P(=O)(O)O gave a Therapeutic ratio [1] of 120, an IC50 (Mus musculus [2]) of 50 nM and an ED50 (Rattus norvegicus) of 0.001 mg/kg. The Ratio [3] was 80 and the IC50 (Mus musculus [4]) was 4 µM.

O=P(O)(O)C(Nc1ncc(CCc2ccccc2)s1)P(=O)(O)O showed an ED50 (Rattus norvegicus) of 0.0027 mg/kg.

With O=P(O)(O)C(O)(Cc1nccn1Cc1ccccc1)P(=O)(O)O the ED50 (Rattus norvegicus) was 0.025 mg/kg.

For O=P(O)(O)C(O)(CCc1c[nH]cn1)P(=O)(O)O, the ED50 (Rattus norvegicus) was 0.02 mg/kg.

In the case of O=P(O)(O)C(O)(CCNCCSc1ccccc1)P(=O)(O)O, the ED50 (Rattus norvegicus) is reported as over 0.2 mg/kg.

CCN(CCCOc1ccccc1)CCC(O)(P(=O)(O)O)P(=O)(O)O gave an ED50 (Rattus norvegicus) of 0.02 mg/kg.

O=P(O)(O)C(O)(CCNCCCSc1ccccc1)P(=O)(O)O gave an ED50 (Rattus norvegicus) of 0.007 mg/kg.

Compound O=P(O)(O)C(O)(CCNCCCCc1ccccc1)P(=O)(O)O has an ED50 (Rattus norvegicus) of 0.001 mg/kg.

Work on CN(CCCCCCOc1ccccc1)CCC(O)(P(=O)(O)O)P(=O)(O)O yielded an ED50 (Rattus norvegicus) of 7.5 mg/kg.

CN(CCOc1ccc(Cl)cc1)CCC(O)(P(=O)(O)O)P(=O)(O)O gave an ED50 (Rattus norvegicus) of 0.0017 mg/kg.

In the case of O=P(O)(O)C(O)(C1CCCNC1)P(=O)(O)O (stereo not drawn), the ED50 (Rattus norvegicus) is reported as 0.25 mg/kg.

For CC(CCc1ccccc1)NCCC(O)(P(=O)(O)O)P(=O)(O)O (stereo not drawn), the ED50 (Rattus norvegicus) was over 10 mg/kg.

Work on CCCc1cnc(NC(P(=O)(O)O)P(=O)(O)O)s1 yielded an ED50 (Rattus norvegicus) of 0.002 mg/kg.

CNCCC(O)(P(=O)(O)O)P(=O)(O)O showed an ED50 (Rattus norvegicus) of about 0.015 mg/kg.

For O=P(O)(O)C(Nc1ncc[nH]1)P(=O)(O)O, the ED50 (Rattus norvegicus) was about 0.5 mg/kg.

In the case of O=P(O)(O)C(O)(C1CCNCC1)P(=O)(O)O, the ED50 (Rattus norvegicus) is reported as about 2.5 mg/kg.
